pIC50: −log10 of the molar value. “Also recorded” adds a separate entry of the source. Read-outs that look alike come from different tables or passages of the source.
What was measured:
[1] = tested on: L. amazonensis promastigotes; experiment: Leishmanicidal activity against promastigote forms, L. amazonensis; format: cell-based, Leishmania amazonensis
Procedure, shortened: (§1)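 Promastigotes (L. amazonensis WHOM/00LTB0016; L. infantum MHOM/MA/67/ITMAP-263) at 1 × 10⁶ cells/mL in Schneider's medium with 10% FBS were exposed to eight test compound levels (1.5–200 μg mL−1) for 72 h at 26 °C. Untreated cells were the negative control and miltefosine the standard.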

[2] = tested on: L. infantum promastigotes; experiment: Leishmanicidal activity against promastigote forms, L. infantum; format: cell-based, Leishmania infantum
Procedure, shortened: as §1

[3] = tested on: T. cruzi amastigotes (Tulahuen strain); experiment: Amastigote assay; format: cell-based; conditions: Trypanosoma cruzi, L929, read-out: Amastigote, IC50
Procedure, shortened: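 Tulahuen T. cruzi expressing E. coli beta-galactosidase, grown in L-929 fibroblasts in RPMI 1640 without phenol red with 10% FBS and glutamine. Fibroblasts were seeded at 4.0 × 10³/well overnight (37 °C, 5% CO2), then given trypomastigotes at 4.0 × 10⁴/well for 2 h before the free parasites were removed. At 48 h, test compound in DMSO was added (0.625–20 μg mL−1, six levels, quadruplicate). After 7 days, 100 μM chlorophenol red β-D-galactopyranoside and 0.1% Nonidet P-40 were added overnight at 37 °C and A570 read as % growth inhibition. Benznidazole was the positive control; two independent experiments.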

[4] = tested on: L. infantum promastigotes; conditions: cited from earlier work
LLC-MK2 cells = conditions: read-out: LLC-MK2, CC50, cited from earlier work
[5] = tested on: L. amazonensis promastigotes; conditions: cited from earlier work
T. cruzi trypomastigotes = experiment: Cell death assessment through flow cytometry; format: cell-based, Trypanosoma cruzi; conditions: for double-positive (double-stained) cells (upper right quadrant): 24 hours
Procedure, shortened: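 […] trypomastigotes taken from infected L929 supernatant were seeded at 4 × 10⁵/well in RPMI-1640 with test compound (in DMSO) at three levels, 37 °C for 24 h. Benznidazole was the positive control and medium the negative control. Cells were washed in PBS, placed in binding buffer, and labelled with propidium iodide (50 μg mL−1 solution) plus Annexin-FITC for 15 min at room temperature in the dark. 20000 events were acquired, in triplicate, and analysed by ANOVA with Dunnett's test (p < 0.05).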

[6] = Leishmania amazonensis, 72 h, read-out: Promastigotes IC50L.Ama, 72 hours
[7] = Leishmania infantum, 72 h, read-out: Promastigotes IC50L.Inf, 72 hours
[8] = read-out: IC50L.inf, earlier carboxylic acids

| Compound | pIC50 [1, 6] | pIC50 [2, 7] | also measured |
| --- | --- | --- | --- |
| CCOC(=O)c1csc(NN=C(C)c2ccccc2)n1 [1g, Ethyl 2-(2-(1-phenylethylidene)hydrazinyl)thiazole-4-carboxylate] | 4.37 | 4.43 | pIC50 [3]: 4.39 |
| CCOC(=O)c1csc(NN=Cc2ccc(OC)cc2)n1 [1c, Ethyl 2-(2-(4-methoxybenzylidene)hydrazinyl)thiazole-4-carboxylate] | 3.41 | 3.48 | pIC50 [4, 8]: 4.07 |
| CCOC(=O)c1csc(NN=Cc2cccc(Br)c2)n1 [1e, Ethyl 2-(2-(3-bromobenzylidene)hydrazinyl)thiazole-4-carboxylate] | 3.61 | 3.77 |  |
| CCOC(=O)c1csc(NN=Cc2cccc(OC)c2)n1 [1d, Ethyl 2-(2-(3-methoxybenzylidene)hydrazinyl)thiazole-4-carboxylate] | 3.80 | 3.98 |  |
| CCCCCCCCCCCCCCCCOP(=O)([O-])OCC[N+](C)(C)C [Miltefosine, reference compound] |  |  | CC50 (LLC-MK2 cells; standard drug Miltefosine): 12.3 µM; pIC50 ([5]; read-out: Promastigotes IC50L.Ama, standard drug Miltefosine): 4.44; pIC50 ([4]; read-out: Promastigotes IC50L.Inf, standard drug Miltefosine): 4.27 |
| CCOC(=O)CC1SC(=NN=Cc2cccc(Br)c2)NC1=O (centres unmarked) [2e, Ethyl 2-(2-(3-bromobenzylidene)hydrazono)-4-oxothiazolidine-5-acetate] | 3.92 | 3.94 |  |
| CCOC(=O)CC1SC(=NN=Cc2ccc(O)c(OC)c2)NC1=O (centres unmarked) [2p, Ethyl 2-(2-(4-hydroxy-3-methoxybenzylidene)hydrazono)-4-oxothiazolidine-5-acetate] | 3.63 | 3.49 |  |
| O=C(Cn1ccnc1[N+](=O)[O-])NCc1ccccc1 [BZD, Benznidazole, reference compound] |  |  | pIC50 [3]: 5.25; double-positive (double-stained) cells (upper right quadrant) (T. cruzi trypomastigotes; at 2 × IC50 (1f 1.66 μM; BZD 70.8 μM)): 19.56%; CC50 (LLC-MK2 cells; standard drug BZD): 615 µM |
| CCOC(=O)c1csc(NN=Cc2ccco2)n1 [1h, Ethyl 2-(2-(furan-2-ylmethylene)hydrazinyl)thiazole-4-carboxylate] | 3.35 | 3.43 | pIC50 [3]: 4.12 |
| CCOC(=O)CC1SC(=NN=Cc2ccccc2C)NC1=O (centres unmarked) [2n, Ethyl 2-(2-(2-methylbenzylidene)hydrazono)-4-oxothiazolidine-5-acetate] | 3.57 | 3.78 |  |
| CCOC(=O)CC1SC(=NN=Cc2ccccc2Cl)NC1=O (centres unmarked) [2c, Ethyl 2-(2-(2-chlorobenzylidene)hydrazono)-4-oxothiazolidine-5-acetate] | 3.94 | 3.89 |  |
| CCOC(=O)CC1SC(=NN=Cc2ccc([N+](=O)[O-])cc2)NC1=O (centres unmarked) [2f, Ethyl 2-(2-(4-nitrobenzylidene)hydrazono)-4-oxothiazolidine-5-acetate] | 4.24 | 3.49 |  |
| CCOC(=O)CC1SC(=NN=Cc2ccc(OC)cc2)NC1=O (centres unmarked) [2i, Ethyl 2-(2-(4-methoxybenzylidene)hydrazono)-4-oxothiazolidine-5-acetate] | 3.77 | 3.83 |  |
| CCOC(=O)CC1SC(=NN=C2CCCc3ccccc32)NC1=O (centres unmarked) [2o, Ethyl 2-((2-(3,4-dihydronaphthalen-1(2H)-ylidene))hydrazono)-4-oxo-thiazolidin-5-acetate] | 3.75 | 3.75 |  |
| COC(=O)CC1SC(=NN=Cc2ccc(Cl)cc2)NC1=O (centres unmarked) [2b, Methyl 2-(2-(4-chlorobenzylidene)hydrazono)-4-oxothiazolidine-5-acetate] | 4.04 | 4.48 |  |
| CCOC(=O)c1csc(NN=Cc2cccc(Cl)c2)n1 [1a, Ethyl 2-(2-(3-chlorobenzylidene)hydrazinyl)thiazole-4-carboxylate] | 3.72 | 3.78 | pIC50 [3]: 4.77 |
| CCOC(=O)CC1SC(=NN=Cc2ccccc2[N+](=O)[O-])NC1=O (centres unmarked) [2h, Ethyl 2-(2-(2-nitrobenzylidene)hydrazono)-4-oxothiazolidine-5-acetate] | 4.77 | 3.53 |  |
| CCOC(=O)CC1SC(=NN=Cc2ccccc2O)NC1=O (centres unmarked) [2l, Ethyl 2-(2-(2-hydroxybenzylidene)hydrazono)-4-oxothiazolidine-5-acetate] | 4.07 | 4.17 |  |
| CCOC(=O)c1csc(NN=Cc2ccccc2Br)n1 [1f, Ethyl 2-(2-(2-bromobenzylidene)hydrazinyl)thiazole-4-carboxylate] | 4.63 | 4.63 | pIC50 ([1]; read-out: Promastigotes IC50L.Ama, 72 hours): 4.61; pIC50 [3]: 4.25; cell death mechanism of T. cruzi (T. cruzi trypomastigotes; PI / Annexin-V staining): necrosis and apoptosis; also recorded: consistent with necrosis; double-positive (double-stained) cells (upper right quadrant) (T. cruzi trypomastigotes; at 4 × IC50 (1f 3.32 μM; BZD 141.6 μM)): 17.58% |
| CCOC(=O)CC1SC(=NN=Cc2ccc(C)cc2)NC1=O (centres unmarked) [2m, Ethyl 2-(2-(4-methylbenzylidene)hydrazono)-4-oxothiazolidine-5-acetate] | 4.87 | 4.73 | pIC50 ([2]; read-out: Promastigotes IC50L.Inf, 72 hours): 4.73 |
| CCOC(=O)CC1SC(=NN=Cc2cccc([N+](=O)[O-])c2)NC1=O (centres unmarked) [2g, Ethyl 2-(2-(3-nitrobenzylidene)hydrazono)-4-oxothiazolidine-5-acetate] | 3.51 | 3.48 |  |
| CCOC(=O)CC1SC(=NN=Cc2ccccc2OC)NC1=O (centres unmarked) [2j, Ethyl 2-(2-(2-methoxybenzylidene)hydrazono)-4-oxothiazolidine-5-acetate] | 3.73 | 3.63 |  |
| CCOC(=O)CC1SC(=NN=Cc2ccc(Br)cc2)NC1=O (centres unmarked) [2d, Ethyl 2-(2-(4-bromobenzylidene)hydrazono)-4-oxothiazolidine-5-acetate] | 4.83 | 4.84 |  |
| CCOC(=O)CC1SC(=NN=Cc2cccc(O)c2)NC1=O (centres unmarked) [2k, Ethyl 2-(2-(3-hydroxybenzylidene)hydrazono)-4-oxothiazolidine-5-acetate] | 3.44 | 3.43 |  |
| CCOC(=O)c1csc(NN=Cc2ccccc2Cl)n1 [1b, Ethyl 2-(2-(2-chlorobenzylidene)hydrazinyl)thiazole-4-carboxylate] | 4.55 | 4.84 | pIC50 ([5]; read-out: IC50L.ama, earlier carboxylic acids): 4.46; pIC50 [4, 8]: 4.23 |
| CCOC(=O)CC1SC(=NN=Cc2ccccc2)NC1=O (centres unmarked) [2a, Ethyl 2-((2-benzylidene)hydrazono)-4-oxothiazolidine-5-acetate] | 3.44 | 3.44 |  |

Source: publication PMC8693751 (RSC Advances, 2021)
